Paper PMC7655718 (The Journal of antibiotics, 2020)
In brackets after ≈: the same amount, converted by molar mass. Like-named read-outs stand apart in the source and are kept apart here.

Columns and labels:
[1] = tested on: S. aureus ATCC 33591 (Sa91); experiment: MIC, microdilution with resazurin; type: cell-based; details: Staphylococcus aureus, ATCC33591, read-out: MIC Sa91
In short: (§1)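 Compounds dissolved in DMSO at 2 mg/mL. Overnight blood-agar colonies were suspended in PBS to 0.5 McFarland, then diluted in Mueller Hinton broth to about 1x10^6 cfu/mL with resazurin (1:1000 of 0.1% w/v stock). Twofold DMSO dilutions were added 1:40, giving 50 to 0.4 μg/mL at 2.5% DMSO. Incubation was 35 °C for 16-20 h. Blue/non-turbid wells counted as inhibited, pink/turbid as grown.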

[2] = tested on: S. aureus ATCC 25923 preformed biofilm; experiment: Biofilm destruction assay; type: cell-based, Staphylococcus aureus; details: 2xMIC
In short: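 Biofilm was first grown in 96-well plates for 24 h at 35 °C and washed with PBS to remove unadhered cells. Fresh yeast extract casamino acid broth was added with compound at 2xMIC, MIC or 0.5xMIC, or DMSO, in triplicate, plus broth-only wells. Incubation was 35 °C for 24 h. Crystal violet was stained, solubilised and read at 620 nm. % destruction = [1−(ODcompound−ODbroth)/(ODdmso−ODbroth)]×100, from triplicate means.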

[3] = tested on: S. aureus ATCC 33599 (MRSA); experiment: BacLight membrane permeability assay; type: cell-based, Staphylococcus aureus; details: versus positive control vancomycin
[4] = tested on: A. baumannii ATCC 19606 (type strain, Ab06); experiment: MIC and MBC; type: cell-based, Acinetobacter baumannii
In short: as §1

[5] = tested on: S. epidermidis 700296 (Se); experiment: MIC, microdilution with resazurin; type: cell-based; details: Staphylococcus epidermidis, read-out: MIC Se
In short: as §1

[6] = tested on: human embryonic kidney cell line (HEK293); experiment: Toxicity against HEK293 cell line; type: cell-based; details: for selectivity factor (IC50/MIC): HEK293 IC50 over MIC, as high as
[7] = tested on: S. aureus BAA-2312 (Sa12); experiment: MIC, microdilution with resazurin; type: cell-based; details: Staphylococcus aureus, BAA2312, read-out: MIC Sa12
In short: as §1

[8] = tested on: B. subtilis ATCC 6623 (Bs); experiment: MIC, microdilution with resazurin; type: cell-based, Bacillus subtilis; details: Bacillus subtilis, ATCC6623, read-out: MIC Bs
[9] = tested on: S. aureus ATCC 25923 (Sa23); experiment: MIC, microdilution with resazurin; type: cell-based; details: Staphylococcus aureus, ATCC25923, read-out: MIC Sa23
In short: as §1

[10] = tested on: tested Gram-positive bacterial strains; experiment: MIC, text summary over tested Gram-positive strains; type: cell-based; details: for MIC: read-out: MIC value as low as
[11] = tested on: A. baumannii ATCC 747 (Ab47); experiment: MIC, microdilution with resazurin; type: cell-based, Acinetobacter baumannii; details: for MIC: Acinetobacter baumannii, ATCC747, read-out: MIC Ab47
In short: as §1

[12] = tested on: S. aureus ATCC 33592 (Sa92); experiment: MIC, microdilution with resazurin; type: cell-based; details: Staphylococcus aureus, ATCC33592, read-out: MIC Sa92
In short: as §1

[13] = tested on: S. aureus ATCC 700699 (Sa99); experiment: MIC, microdilution with resazurin; type: cell-based; details: Staphylococcus aureus, ATCC700699, read-out: MIC Sa99
In short: as §1

[14] = tested on: S. aureus ATCC 25923 biofilm formation; experiment: Biofilm inhibition assay; type: cell-based, Staphylococcus aureus
In short: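 Blood-agar culture was suspended in PBS (0.5 McFarland), then diluted 1:100 in yeast extract casamino acid broth (about 1x10^6 cfu/mL). Compound at 2xMIC, MIC and 0.5xMIC was added before biofilm formation, in triplicate, with broth-only and bacteria+DMSO controls. Incubation was 35 °C for 24 h. Wells were PBS-washed, dried, stained with 0.1% crystal violet, solubilised in 33% acetic acid and read at 620 nm. % inhibition = [1−(ODcompound−ODbroth)/(ODdmso−ODbroth)]×100, from mean and SD.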

[15] = tested on: S. aureus ATCC 33599 (MRSA); experiment: MIC and MBC; type: cell-based, Staphylococcus aureus; set-up: MBC as multiple of the MIC: unit not given beside the values; details: for MBC / MIC: Staphylococcus aureus, ATCC33599|MRSA
In short: as §1

[16] = tested on: S. aureus ATCC 33599 (MRSA); experiment: Time kill assay; type: cell-based, Staphylococcus aureus
In short: (§2)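 Growth curves by optical density set the log phase. Log-phase bacteria (about 2 h shaking in Mueller Hinton broth II) were diluted in warm broth to about 3x10^6 cfu/mL. They were exposed to compound at 4xMIC (other multiples where indicated), in triplicate, at 35 °C. Colistin (A. baumannii) or vancomycin (S. aureus) and DMSO were included. Samples at 0, 2, 4, 6, 8, 10, 12 and 24 h were counted by drop plate on blood agar (18-24 h, 35 °C). Log cfu/mL was plotted against time.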

[17] = tested on: A. baumannii ATCC 19606; experiment: Time kill assay; type: cell-based, Acinetobacter baumannii; details: 4xMIC
In short: as §2

[18] = tested on: A. baumannii ATCC BAA-1605 (Ab05); experiment: MIC, microdilution with resazurin; type: cell-based, Acinetobacter baumannii
In short: as §1

[19] = Acinetobacter baumannii, ATCC19606, read-out: MIC Ab06
[20] = MIC and 0.5xMIC tested, 24 hours

**Q.** What does the source list for `O=C(O)c1ccc(-n2cc(/C=N/Nc3cc(F)ccc3F)c(-c3ccc4ccccc4c3)n2)cc1` [Compound 19]?
**A.** MIC [1]: 3.12 µg/mL (≈ 6.67 µM); destruction of preformed biofilm [2]: potent activity; membrane disruption activity, PI/SYTO-9 ratio [3]: more potent membrane disruption activity than vancomycin; MIC [4, 19]: > 50 µg/mL; MIC [5]: 3.12 µg/mL (≈ 6.67 µM); selectivity factor (IC50/MIC) [6]: ≤ 48.7; MIC [7]: 3.12 µg/mL (≈ 6.67 µM); MIC [8]: 3.12 µg/mL (≈ 6.67 µM); MIC [9]: 1.56 µg/mL (≈ 3.33 µM); antimicrobial activity against the tested strains [10]: enhanced activity against all the tested strains; MIC [11]: > 50 µg/mL; MIC [12]: 1.56 µg/mL (≈ 3.33 µM); MIC [13]: 0.78 µg/mL (≈ 1.67 µM); inhibition of biofilm formation ([14]; 2xMIC, MIC and 0.5xMIC concentrations, 24 hours): most effective compound

**Q.** What does the source list for `O=C(O)c1ccc(-n2cc(/C=N/Nc3ccc(Cl)cc3Cl)c(-c3ccc4ccccc4c3)n2)cc1` [Compound 20]?
**A.** MIC [1]: 6.25 µg/mL (≈ 12.5 µM); membrane disruption activity, PI/SYTO-9 ratio [3]: more potent membrane disruption activity than vancomycin; MIC [4, 19]: > 50 µg/mL; MBC as multiple of the MIC ([15]; S. aureus ATCC 33599 (MRSA)): 8; MBC [15]: 6.25 µg/mL (≈ 12.5 µM); MIC [15]: 0.78 µg/mL (≈ 1.56 µM); MIC [5]: 3.12 µg/mL (≈ 6.23 µM); selectivity factor (IC50/MIC) [6]: ≤ 48.7; time kill effect ([16]; 4xMIC, 24 hours at 35 °C): mild bactericidal effect; time kill effect ([16]; 8xMIC): strongly bactericidal; time to kill all bacteria ([16]; 8xMIC): ≤ 4 h; MIC [7]: 3.12 µg/mL (≈ 6.23 µM); MIC [8]: 3.12 µg/mL (≈ 6.23 µM); MIC [9]: 3.12 µg/mL (≈ 6.23 µM); antimicrobial activity against the tested strains [10]: enhanced activity against all the tested strains; MIC [11]: > 50 µg/mL; MIC [12]: 0.78 µg/mL (≈ 1.56 µM); MIC [13]: 0.78 µg/mL (≈ 1.56 µM)

**Q.** What does the source list for `O=C(O)c1ccc(-n2cc(/C=N/Nc3c(F)c(F)cc(F)c3F)c(-c3ccc4ccccc4c3)n2)cc1` [Compound 23]?
**A.** MIC [1]: > 50 µg/mL; MIC [4, 19]: > 50 µg/mL; MBC [15]: 12.5 µg/mL (≈ 24.8 µM); MIC [15]: 1.56 µg/mL (≈ 3.09 µM); MIC [5]: > 50 µg/mL; toxicity for HEK293 [6]: selective toxicity for bacterial cells; MIC [7]: > 50 µg/mL; MIC [8]: 3.12 µg/mL (≈ 6.19 µM); MIC [9]: 3.12 µg/mL (≈ 6.19 µM); MIC [10]: ≥ 0.78 µg/mL; MIC [11]: > 50 µg/mL; MIC [12]: 1.56 µg/mL (≈ 3.09 µM); MIC [13]: 1.56 µg/mL (≈ 3.09 µM)

**Q.** With `O=C(O)c1ccc(-n2cc(/C=N/Nc3ccc(C(F)(F)F)cc3)c(-c3ccc4ccccc4c3)n2)cc1` [Compound 25] as the compound, how does the MIC [1] read?
**A.** Its MIC is 25 µg/mL (≈ 50 µM).

**Q.** And the “destruction of preformed biofilm” value [2, 20]?
**A.** The value was “excellent ability to eliminate the preformed biofilms”.

**Q.** What about the MIC [4, 19] of the same compound?
**A.** Its MIC is over 50 µg/mL.

**Q.** And the MBC [15]?
**A.** The MBC was 25 µg/mL (≈ 50 µM).

**Q.** And the MIC [15]?
**A.** The MIC was 0.78 µg/mL (≈ 1.56 µM).

**Q.** And the MIC [5]?
**A.** Its MIC is 25 µg/mL (≈ 50 µM).

**Q.** And the MIC [7]?
**A.** The MIC was 12.5 µg/mL (≈ 25 µM).

**Q.** What about the MIC [8] of the same compound?
**A.** Its MIC is 1.56 µg/mL (≈ 3.12 µM).

**Q.** What about the MIC [9] of the same compound?
**A.** Its MIC is 0.78 µg/mL (≈ 1.56 µM).

**Q.** What about the MIC [10] of the same compound?
**A.** Its MIC is at least 0.78 µg/mL.

**Q.** And the MIC [11]?
**A.** The MIC was over 50 µg/mL.

**Q.** What about the MIC [12] of the same compound?
**A.** Its MIC is 0.78 µg/mL (≈ 1.56 µM).

**Q.** And the MIC [13]?
**A.** The MIC was 0.78 µg/mL (≈ 1.56 µM).

**Q.** What about the “inhibition of biofilm formation” value ([14]; 2xMIC) of the same compound?
**A.** The value was “potent biofilm inhibition activity”.

**Q.** `CN[C@H](CC(C)C)C(=O)N[C@H]1C(=O)N[C@@H](CC(N)=O)C(=O)N[C@H]2C(=O)N[C@H]3C(=O)N[C@H](C(=O)N[C@H](C(=O)O)c4cc(O)cc(O)c4-c4cc3ccc4O)[C@H](O)c3ccc(c(Cl)c3)Oc3cc2cc(c3O[C@@H]2O[C@H](CO)[C@@H](O)[C@H](O)[C@H]2O[C@H]2C[C@](C)(N)[C@H](O)[C@H](C)O2)Oc2ccc(cc2Cl)[C@H]1O` [VC, vancomycin, reference compound] was tested. Which MIC [1] did it give?
**A.** Its MIC is 3.12 µg/mL (≈ 2.16 µM).

**Q.** And the “destruction of preformed biofilm” value [2, 20]?
**A.** Its value is “almost failed to show any activity”.

**Q.** What about the MIC [4, 19] of the same compound?
**A.** Its MIC is over 50 µg/mL.

**Q.** And the MBC [15]?
**A.** The MBC was 6.25 µg/mL (≈ 4.31 µM).

**Q.** And the MIC [15]?
**A.** Its MIC is 3.12 µg/mL (≈ 2.16 µM).

**Q.** What about the MIC [5] of the same compound?
**A.** Its MIC is 3.12 µg/mL (≈ 2.16 µM).

**Q.** And the “time until bacteria were eliminated” value ([16]; 4xMIC)?
**A.** Its value is at most 8 h.

**Q.** And the “time kill effect” value ([16]; 4xMIC, 24 hours at 35 °C)?
**A.** Its value is “mildly bactericidal”.

**Q.** What about the MIC [7] of the same compound?
**A.** The MIC was 0.78 µg/mL (≈ 0.538 µM).

**Q.** What about the MIC [8] of the same compound?
**A.** Its MIC is 0.195 µg/mL (≈ 0.135 µM).

**Q.** And the MIC [9]?
**A.** Its MIC is 1.56 µg/mL (≈ 1.08 µM).

**Q.** And the MIC [11]?
**A.** The MIC was over 50 µg/mL.

**Q.** What about the MIC [12] of the same compound?
**A.** Its MIC is 0.39 µg/mL (≈ 0.269 µM).

**Q.** What about the MIC [13] of the same compound?
**A.** Its MIC is 3.12 µg/mL (≈ 2.16 µM).

**Q.** What about the “inhibition of biofilm formation” value ([14]; 0.5xMIC) of the same compound?
**A.** The value was “weak inhibition”.

**Q.** What about the “inhibition of biofilm formation” value ([14]; 2xMIC and MIC concentration) of the same compound?
**A.** Its value is “potent inhibition”.

**Q.** For colistin [reference compound], which “MIC Ab06” value ([4]; A. baumannii ATCC 19606 (type strain)) is on record?
**A.** Its value is 3.125 µg/mL.

**Q.** And the MIC ([4]; A. baumannii ATCC 19606, Table 2)?
**A.** Its MIC is 3.125 µg/mL.

**Q.** And the MBC ([4]; A. baumannii ATCC 19606, concentration killing 99.9% or greater)?
**A.** The MBC was 6.25 µg/mL.

**Q.** And the “time to completely kill the starting population” value [17]?
**A.** The value was at most 4 h.

**Q.** And the “time kill effect” value ([17]; 24 hours at 35 °C)?
**A.** Its value is “immediate bactericidal effect”.

**Q.** And the “MIC Ab05” value [18]?
**A.** Its value is 3.125 µg/mL.

**Q.** And the “MIC Ab47” value ([11]; A. baumannii ATCC 747)?
**A.** Its value is 1.56 µg/mL.
